{
  "source": "paper PMC5214883",
  "about": "(Molecular cancer therapeutics, 2016)",
  "key": {"[1]": {"test_system": "CAIX-expressing SKRC-52 cells", "test": "In vitro cytotoxicity assay", "assay_type": "cell-based, human", "settings": "read-out: IC50 (cytotoxicity), 72 h, 37 °C, MTS"}, "SKRC-52 xenografts [2]": {"test_system": "SKRC-52 xenografts", "settings": "cited from earlier work"}, "[3]": {"test": "Linker stability assay in PBS", "assay_type": "physicochemical", "settings": "pH 7.4"}, "[4]": {"test": "Linker stability assay in mouse serum", "assay_type": "in vitro ADME"}, "Dose escalation study": {"test": "Dose escalation study", "parameters": "species or system Balb/c nu/nu mice", "settings": "female, athymic Balb/c nu/nu, mouse, in vivo", "procedure,_shortened": "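Escalating doses (250 or 500 nmol/Kg) were given as five injections on five consecutive days to […] female athymic Balb/c nu/nu mice aged 8–10 weeks. An acetazolamide-targeted prodrug was compared with an untargeted analogue, with three mice per group.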"}, "SKRC-52 xenografts [5]": {"test_system": "SKRC-52 xenografts", "test": "Therapy experiments in mice bearing subcutaneous SKRC-52 tumors", "assay_type": "in vivo, Balb/c nu/nu mice", "settings": "250 nmol/Kg, ten daily administrations"}},
  "note": "Non-standard residues stand in square brackets, D forms with d. Residues, ends and D or L forms follow the SMILES beside them. *: point of attachment. Dolaproine = CO[C@@H]([C@@H]1CCCN1)[C@@H](C)C(=O)O; Dil = CC[C@H](C)[C@H](NC)[C@@H](CC(=O)O)OC; X1 = C[C@@H](N*)[C@@H](O)c1ccccc1; NMeV = CN[C@H](C(=O)O)C(C)C",
  "data": [
    {"smiles": "COc1cccc2c1C(=O)c1c(O)c3c(c(O)c1C2=O)C[C@@](O)(C(=O)CO)C[C@@H]3O[C@H]1C[C@H]2[C@H](O[C@@H]3[C@@H](OC)OCCN32)[C@H](C)O1", "note": "[PNU-159682]", "values": [
      {"measurement": "IC50", "setting": "[1]", "result": 0.16, "unit": "nM"}
    ]},
    {"smiles": "CNC(=O)c1cc(Oc2ccc(NC(=O)Nc3ccc(Cl)c(C(F)(F)F)c3)cc2)ccn1", "note": "[sorafenib]", "values": [
      {"measurement": "activity against SKRC-52 tumors", "setting": "SKRC-52 xenografts [2]", "result": "did not display any detectable activity"}
    ]},
    {"smiles": "CC[C@H](C)[C@@H]([C@@H](CC(=O)N1CCC[C@H]1[C@H](OC)[C@@H](C)C(=O)N[C@H](C)[C@@H](O)c1ccccc1)OC)N(C)C(=O)[C@@H](NC(=O)[C@H](C(C)C)N(C)C(=O)OCc1ccc(NC(=O)[C@H](CCCNC(N)=O)NC(=O)[C@@H](NC(=O)CCCCCN2C(=O)CC(SC[C@H](NC(=O)[C@H](CC(=O)O)NC(=O)[C@H](CCCNC(=N)N)NC(=O)[C@H](CC(=O)O)NC(=O)CCCCn3cc(CCCC(=O)Nc4nnc(S(N)(=O)=O)s4)nn3)C(=O)O)C2=O)C(C)C)cc1)C(C)C", "note": "(some centres unmarked) [Compound 4a]", "values": [
      {"measurement": "half-life at 100 μg/ml", "setting": "[3]", "result": "> 48", "unit": "h"},
      {"measurement": "main release product (mass spectrometric analysis)", "setting": "[4]; degradation profile in mouse serum", "result": "free MMAE"},
      {"measurement": "conjugate intact after 6 hours in mouse serum", "setting": "[4]; mouse serum, 37 °C, 6 hours, LC-MS", "result": "> 70", "unit": "%"},
      {"measurement": "half-life", "setting": "[4]; mouse, mouse serum", "result": "~7", "unit": "h"},
      {"measurement": "MTD at 5 days", "setting": "Dose escalation study", "result": 0.5, "unit": "µmol/kg"},
      {"measurement": "acute toxicity and body weight", "setting": "SKRC-52 xenografts [5]", "result": "no acute toxicity and no significant weight loss"},
      {"measurement": "durable complete response", "setting": "SKRC-52 xenografts [5]", "result": "One out of five"}
    ]},
    {"smiles": "CC[C@H](C)[C@@H]([C@@H](CC(=O)N1CCC[C@H]1[C@H](OC)[C@@H](C)C(=O)N[C@H](C)[C@@H](O)c1ccccc1)OC)N(C)C(=O)[C@@H](NC(=O)[C@@H](NC)C(C)C)C(C)C", "note": "[MMAE, monomethyl auristatin E] (H-[NMeV]V[Dil][Dolaproine]-X1)", "values": [
      {"measurement": "IC50", "setting": "[1]", "result": 1.5, "unit": "nM"}
    ]},
    {"smiles": "CCN(CC)CCNC(=O)c1c(C)[nH]c(/C=C2\\C(=O)Nc3ccc(F)cc32)c1C", "note": "[sunitinib]", "values": [
      {"measurement": "activity against SKRC-52 tumors", "setting": "SKRC-52 xenografts [2]", "result": "did not display any detectable activity"}
    ]}
  ]
}
